Env fusion inh: blocks HIV Env-driven cell-cell fusion | HeLa-JRFL Env/CEM21 cell fusion, luciferase | inhibition, % at 12.3 µM | actives 1.1% (n = 360,000) | AID 651610;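 active = mean replicate inhibition score of at least 50 and every replicate individually at or above 50; inconclusive = only one of the two criteria met; inactive = mean below 50 and not all replicates reaching 50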;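 also: 0% = plate neutral controls and 100% = maraviroc near 300 nM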
STK33 inh: human STK33 kinase inhibition; purified STK33, MBP phosphorylation, ADP-Glo luminescence; inhibition, % at 10 µM; actives 0.073% (n = 320,000); AID 2661;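 active = inhibition at or above 25%, using the most active replicate where run in duplicate; inactive = inhibition below 25%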
GSK3 alpha inh: inhibitors of human GSK-3 alpha kinase; P49840; ADP-Glo luminescence, 60 min; inhibition, % at 10 µM; actives 0.1% (n = 320,000);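 active = more than half of replicates show inhibition above 20%; inconclusive = some but at most half of replicates above 20% inhibition; inactive = no replicate shows inhibition above 20%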;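 also: GST-tagged GSK-3 alpha with peptide substrate and 25 µM ATP; 0% = DMSO neutral wells and 100% = GW8510 positive control wells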
GSK3B inh: blocks human GSK3beta kinase activity. GST-GSK3beta kinase, ADP-Glo luminescence, 60 min; hits give low values. activity score (negative = inhibition), % at 10 µM. actives 0.038% (n = 300,000);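 active = more than half of replicate wells score below -50%, meaning over 50% inhibition versus plate controls; inconclusive = some replicates but at most half score below -50%; inactive = no replicate scores below -50%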;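 also: 0% = median DMSO wells and -100% = median GW8510 positive control wells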
Target sequence (P49841 whole entry, looked up): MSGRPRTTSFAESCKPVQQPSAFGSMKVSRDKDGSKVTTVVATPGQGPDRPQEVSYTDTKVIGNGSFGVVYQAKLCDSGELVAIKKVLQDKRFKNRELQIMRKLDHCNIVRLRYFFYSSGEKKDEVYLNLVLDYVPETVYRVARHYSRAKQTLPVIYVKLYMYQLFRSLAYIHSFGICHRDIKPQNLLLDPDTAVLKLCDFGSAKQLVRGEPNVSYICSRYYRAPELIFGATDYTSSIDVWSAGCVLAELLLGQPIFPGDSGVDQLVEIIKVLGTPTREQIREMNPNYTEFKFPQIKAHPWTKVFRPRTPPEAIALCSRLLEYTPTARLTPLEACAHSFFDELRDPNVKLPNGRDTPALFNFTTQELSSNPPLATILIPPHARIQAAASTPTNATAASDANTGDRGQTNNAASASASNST
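Test system – GST-tagged human GSK3beta kinase, cell-free · Incubation – 60 min enzyme reaction, room temperature · Signal – ADP-Glo luminescence · Also added – peptide substrate and ATP at 25 µM · Controls – DMSO neutral wells and GW8510 at 20 µM as positive · Buffer or medium – Tris/MgCl2 kinase buffer · Measure – Luminescence-derived activity versus plate DMSO and GW8510 wells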
GSIS activator: primary screen for activators of insulin secretion dependent on glucose, INS-1E cells, GLuc reporter luminescence. INS-1E GLuc reporter insulin secretion, 2-3 h. activation, % at 16.6 µM. actives 0.61% (n = 370,000). AID 743287;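 active = lowest replicate activation of at least 40%, so every replicate reaches that level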;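 also: 0% = median of neutral control wells and 100% = median of IBMX positive control wells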
CDK5 inh: CDK5/p35 (human) kinase inhibition; Q00535+Q15078; Recombinant CDK5/p35, ADP-Glo luminescence, 60 min; inhibition, % at 10 µM; actives 0.01% (n = 330,000);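 active = highest replicate inhibition of at least 50% and at least 75% of replicates reaching 50%; inconclusive = only one of the two criteria met; inactive = both criteria failed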;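 also: plate controls were DMSO neutral control for no effect and GW8510 at 10 µM for full effect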
Numbers without * were called inactive; ? = inconclusive; . = not tested or not shown; ! = not active in a repeat; [ ] = dose if it differs, or a comment. Most compounds without a hit are left out; they make up all but 1.4% or so of the library.

SMILES	Env fusion inh	STK33 inh	GSK3 alpha inh	GSK3B inh	GSIS activator	CDK5 inh
CCOc1ccc(S(=O)(=O)Nc2ccccc2C(=O)N(C)C2CCN(C)CC2)cc1	.	2	-2	.	17	-1
COc1cc(C(=O)OCc2cc(=O)oc3c(C)c(C)ccc23)ccc1OC(F)F	20	0	0	1	2	1
O=C(N/N=C/c1ccc(Cl)cc1)c1ccc2c(c1)OCO2	-60	-1	0	1	5	1
C=CCNc1nc(-c2c(C)nc3sccn23)cs1	-110	2	-1	4	.	-1
OC[C@@H]1[C@@H](c2ccc(C#CC3CCCC3)cc2)[C@H]2CN(CCC(F)(F)F)CCCCN12	.	.	.	.	170*	.
CCCCCC1CC(=O)C=C(C)C1C(=O)OC (configuration not stated)	0	-1	-4	2	3	0
O=C(Nc1nccs1)c1ccc(N2CCOCC2)c([N+](=O)[O-])c1	-154	26*	4	-8	38	1
O=C(Nc1ccc(NC(=O)c2cccs2)cc1)c1ccc2c(c1)OCO2	-14	0	-1	-3	47*	0
COCCNc1nc2c(c(=O)n(Cc3ccccc3F)c(=O)n2C)n1C	1	2	-2	-4	-17	1
C[C@H]1CCCCO[C@H](CN(C)Cc2ccc(C(F)(F)F)cc2)[C@@H](C)CN([C@@H](C)CO)C(=O)c2cc(NC(=O)NC3CCCCC3)ccc2O1	66*[16.7 µM]	.	.	.	-19	.
COc1ccc(N2CSC3=C(C#N)C(c4cccs4)CC(=O)N3C2)cc1 (configuration not stated)	-24	1	91*	-50	.	0
CO[C@H]1CN(C)C(=O)c2cc(NC(=O)c3cc(C)on3)ccc2OC[C@H](C)N(C)C[C@@H]1C	1[16.7 µM]	.	.	.	-4	.
O=C(Nc1ccc(Cl)cc1)Nc1nnc(CSCc2ccc(Cl)cc2)s1	71*	-1	-3	0	1	0
COc1ccc(CN(C)C[C@H]2Oc3ccc(NC(=O)Nc4ccc(C(F)(F)F)cc4)cc3CC(=O)N([C@@H](C)CO)C[C@@H]2C)cc1	13[16.7 µM]	.	.	.	-21	.
COc1ccc(-c2cnc3c(c2)C(=O)N([C@@H](C)CO)C[C@@H](C)[C@@H](CN(C)C(=O)Cc2ccncc2)O3)cc1	-19[16.7 µM]	.	.	.	3	.
COc1ccccc1-c1ccc2c(c1)C(C)(Cc1ccccc1C#N)C(=O)N2 (configuration not stated)	63*	.	.	.	-24	.
CC(C)CC#Cc1ccc2c(c1)O[C@@H](CN(C)S(=O)(=O)c1ccc(F)cc1)[C@H](C)CN([C@@H](C)CO)S2(=O)=O	60*[16.7 µM]	.	.	.	-7	.
CC(=O)N1[C@H](C(=O)N2CCCCC2)[C@@H](CO)[C@@H]2Cn3c(ccc(-c4ccccc4)c3=O)[C@@H]21	.	.	.	.	8	.
CN(C)C(=O)C[C@@H]1C[C@@H]2c3cc(NC(=O)NC4CCCCC4)ccc3O[C@@H]2[C@@H](CO)O1	23[16.7 µM]	.	.	.	2	.
CCc1n[nH]c(=S)n1/N=C/C(C)=C\c1ccccc1	56*	.	.	-27	8	1
Nc1nc(=O)n(C2OC(CO)C(O)C2O)cc1F (configuration not stated)	62*	.	.	.	.	.
CCc1c(C(=O)Nc2ccc(C)c(C)c2)[nH]c(C)c1C(C)=O	-20	1	-2	1	114*	0
Oc1ccc(/C=C/c2ccnc3ccccc23)cc1	-82	25*	-2	-3	-23	-2
CC(C)Cn1c(SCC(=O)NC2CC2)nc2ccccc21	95*	.	.	.	.	.
C[C@@H]1CCCCO[C@@H](CN(C)C(=O)Cc2ccccc2)[C@H](C)CN([C@@H](C)CO)C(=O)c2cc(NS(=O)(=O)c3ccccc3)ccc2O1	-20[16.7 µM]	.	.	.	-12	.
SMILES	Env fusion inh	STK33 inh	GSK3 alpha inh	GSK3B inh	GSIS activator	CDK5 inh
C[C@@H]1CN([C@@H](C)CO)C(=O)Cc2cc(NC(=O)Cc3cn(C)c4ccccc34)ccc2O[C@H]1CN(C)S(=O)(=O)c1cn(C)cn1	12[16.7 µM]	.	.	.	-13	.
CCCCOC(=O)C1=C(C)Nc2ncnn2C1c1cccc(OC)c1OC (configuration not stated)	-56	0	85*	-4	.	2
O=C(N[C@H]1C=C[C@H](CC(=O)N2CCc3ccccc3C2)O[C@H]1CO)C1CCOCC1	.	.	.	.	15	.
C=CCn1c(SCC(=C)C)nc2c1c(=O)[nH]c(=O)n2C	-57	-1	0	0	31	1
COc1ccc2sc3c(=O)[nH]c4ccccc4c3c2c1	.	4	-3	0	103*	-1
COc1cc(/C=N/NS(=O)(=O)c2ccc(C)cc2)ccc1OCc1cccc(C(=O)O)c1	72*	0	-4	1	9	0
COc1cccc(NC(=O)Nc2cccc(C(=O)O)c2)c1	71*	-1	-1	-2	2	-1
CCC(=O)N(C)C[C@H]1Oc2ncc(-c3ccccc3OC)cc2C(=O)N([C@H](C)CO)C[C@@H]1C	-2[16.7 µM]	.	.	.	-18	.
COc1ccc2c3c([nH]c2c1)[C@@H](CO)N(C(=O)Nc1ccc(F)cc1)CC31CCN(C(=O)Cc2ccccc2)CC1	.	.	.	.	-1	.
O=C(Cc1cccs1)NNC(=O)c1ccccc1Cl	.	-2	0	.	15	-1
COc1ccc(NC(=O)N[C@H]2CC[C@@H](CCn3cc(-c4ccccn4)nn3)O[C@@H]2CO)cc1	-7[16.7 µM]	.	.	.	-1	.
COC(=O)CN(c1cccc(C)c1)S(=O)(=O)c1ccccc1	-6	0	2	-3	46*	1
CC[C@]1(C(=O)OC)[C@H]2C(=O)N(Cc3ccccc3)C(=O)[C@H]2[C@H]2CN=C(SCC3CC3)N21	81*	.	.	.	-17	12
CO[C@@H]1CN(C)C(=O)c2ccc(NC(=O)c3cc(C)on3)cc2OC[C@H](C)N(C(=O)C2CC2)C[C@H]1C	.	.	.	.	3	.
c1coc(CNc2c3c(nc4ccccc24)CCC3)c1	75*	0	1	-5	.	0
CCC(=O)N(C)C[C@@H]1Oc2cc(C#Cc3ccccc3)ccc2S(=O)(=O)N([C@H](C)CO)C[C@H]1C	66*[16.7 µM]	.	.	.	-23	.
CCCCNC(=S)N1CCn2cccc2C1c1ccccc1 (configuration not stated)	40	-1	1	-9	-6	1
O=C(Nc1ccc2c(c1)OCO2)N[C@@H]1CC[C@H](CCNC(=O)C2CC2)O[C@H]1CO	4[16.7 µM]	.	.	.	14	.
COc1ccc(S(=O)(=O)Nc2ccc3c(c2)CC(=O)N([C@H](C)CO)C[C@H](C)[C@H](CN(C)S(=O)(=O)c2ccc(OC)cc2)O3)cc1	56*[16.7 µM]	.	.	.	-16	.

High-throughput results: PubChem BioAssay, Broad Institute
